Assay results taken from ChEMBL document CHEMBL4513216, “Probing the Open Global Health Chemical Diversity Library for Multistage-Active Starting Points for Next-Generation Antimalarials” (ACS Infect Dis, 2020).

Test: Toxicity liver stage against HepG2, at 10uM
Assay type: cell-based
Design: test concentration 10 uM, cell line HepG2-A16-CD81EGFP
Settings: human, HepG2-A16-CD81EGFP cells; read-out: INHIBITION
How it was run: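 Uninfected HepG2-A16-CD81EGFP cells, 3 × 10^3 per well, 1536-well, plated on prespotted compound at 10 μM final, parasite-free screening media added to match infected plates; puromycin 10 μM positive, DMSO 0.5% negative; run in parallel with 48 h PbLuc assay at 37 °C, 5% CO2; viability by CellTiter-Glo luminescence, normalized to controls.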

Structure (SMILES)	cytotoxicity at 10 µM [%]
Cc1cccc2c1nc1n2[C@@H](CNC(=O)c2ccncc2)COC1	3.04
COCCn1c(-c2cccc(OC)c2)cnc1NC(=O)NC(C)C	4.04
Cc1ccc2oc(SCC(N)=O)nc2n1	9.65
Cc1ccc(Cl)cc1NCc1nc2[nH]c(C)c(C)c(=O)n2n1	-4.96
Cc1ccc(CN2CC(O)CN(C(=O)OCC(C)C)CC2=O)cc1 (stereo not drawn)	-3.09
CSc1nsc(SCC(=O)c2cc3c(cc2Cl)NC(=O)C3)n1	5.13
CCOC(=O)Cn1c(=O)nc(N)c2c(-c3ccc(OC)cc3)csc21	-33.2
Cc1ccc(C(=O)N2CCCc3c(c(=O)n(C)n3C)C2)o1	5.92
CC(C)N1CCO[C@H]2CN(S(=O)(=O)c3ccc(C#N)cc3)C[C@H]21	7.55
Cc1ccoc1C(=O)N1CC[C@@]2(C[C@H](NS(C)(=O)=O)CCO2)C1	7.43
COCCC1COC2(CCN(C(=O)CC3CCCC3)CC2)C1 (stereo not drawn)	-2.46
Cc1cncc(C(=O)N2CCCC3(CCCN3S(C)(=O)=O)C2)c1 (stereo not drawn)	-152
CCC1=N[C@@]2(CC[C@@H]3CN(C(=O)NCC(C)C)C[C@@H]32)C(=O)N1CC1CC1	9.61
CCCS(=O)(=O)N1CCOC2(CCCN(c3ccc(C)nn3)C2)C1 (stereo not drawn)	2.08
COCCNC(=O)[C@@H]1CCO[C@@H]2CCN(Cc3cnn(C)c3)C[C@@H]21	0.341
O=C(c1ccnnc1)N1C[C@@H](OCC2CCCC2)[C@H]2OCCC[C@H]21	-11.8
Cc1nn(C)cc1S(=O)(=O)NCC(C)Cn1cc(Cl)cn1 (stereo not drawn)	0.197
Cc1nn(C)cc1C(=O)NCc1csc(C2CC2)n1	-4.1
c1cc(C2CCN(c3cnccn3)CC2)ccn1	3.94
CN(C)Cc1cccc(-c2cccnc2C(=O)NCC2CC2)c1	1.59
c1cc(C2CCN(C3CCCCC3)C2)n[nH]1 (stereo not drawn)	1.65
Cc1cc2ccncc2n1CC1(O)CCN(C(=O)c2ccccn2)CC1	0.166

Structure (SMILES)	cytotoxicity at 10 µM [%]
CC(C)=CCCC1(C)C=Cc2c(cc(C)n(CC(=O)O)c2=O)O1 (stereo not drawn)	-2.72
Cc1ncc(-c2ccncc2)c(C2CCCN(C(=O)c3ccno3)C2)n1 (stereo not drawn)	11.9
COc1ccc(-c2cc(C(=O)NCCCn3ccnc3C)n(C)n2)cc1	-6.67
COCCN1CCCC(c2ncc(C(=O)N3CCOCC3)c(C)n2)C1 (stereo not drawn)	0.893
CC(C)Nc1nc(O)cc(C2CC(=O)N(Cc3ccccc3)C2)n1 (stereo not drawn)	-28.5
CN1CCOC(C)(C(=O)N2CCSCC2)C1 (stereo not drawn)	-9.71
O=C(C1CCN(c2cccnn2)C1)N1CCOCC1 (stereo not drawn)	-25.4
Cc1cc(N2CC(c3n[nH]c4nccnc34)C2)ncn1	-11.2
CC(C)C(=O)NC1CCCc2nc(N3CCOCC3)ncc21 (stereo not drawn)	10.2
CC(=O)N1CCCc2cc(Nc3nccn(C)c3=O)ccc21	-49.4
Brc1cnc(NCCCOC2CCOCC2)nc1	-5.2
Cc1cc(C)c(C(=O)N(C)CCN(C)C(=O)c2[nH]c(C)cc2C)[nH]1	-1.91
O=C(O)CC(NC(=O)CCCc1cccs1)c1ccc(F)cc1 (stereo not drawn)	-2.99
NC(=O)C1=NN2C(=NS(=O)(=O)c3ccccc32)N1	7.58
COCc1nccc(C2CCCN(Cc3cccc(C#N)c3)C2)n1 (stereo not drawn)	18.7
O=C(NCCc1ccc(F)cc1)NC1CCCc2c1cnn2CCO (stereo not drawn)	-3.46
COc1ccc(-c2nnc(SC(C)C(N)=O)[nH]2)c(OC)c1 (stereo not drawn)	-15
CCN(Cc1cccc(F)c1)S(=O)(=O)N1CCOCC1	-1.71
CNS(=O)(=O)c1cc(C(=O)NC2COc3ccccc32)cc(C)c1C (stereo not drawn)	-1.51
CS(=O)(=O)CCN(CCCO)C1CCc2ccccc21 (stereo not drawn)	7.37
O=C(Nc1ccccc1N1CCOC1=O)N1CCc2sccc2C1	-5.55
O=C(CCC1CCCO1)NCCc1ccccn1 (stereo not drawn)	-43.2

Structure (SMILES)	cytotoxicity at 10 µM [%]
Cn1cc(C(C)(O)CNc2ccc(C(F)(F)F)cn2)cn1 (stereo not drawn)	-44.3
Cc1cc(OCC(=O)NC(C)c2ccc(N3CCOCC3)cc2)no1 (stereo not drawn)	-12.9
CN1[C@H](CN2CCCC2)C[C@@H]2CN(C(=O)c3cnccn3)CC[C@@H]21	10.6
Cc1ccc(C(=O)N2CCC3(CCCN(c4ccc(C)nn4)C3)C2)cn1 (stereo not drawn)	-112
CS(=O)(=O)NCc1noc2c1CN(C(=O)C1CCC1)CC2	-105
CN(C)C(=O)CN1CCC2(CCCN(Cc3ccsc3)C2)C1=O (stereo not drawn)	-106
Cc1ccc2c(n1)N(CCN(C)C)CCN(C(=O)N1CCOCC1)C2	-73.1
C[C@H]1CN(C(=O)c2ccc[nH]2)C[C@@]12CCN(c1ccsc1)C2=O	-77.4
Cc1nc([C@@H]2C[C@@H]3CCN(C(=O)c4ccsc4)C[C@H]3O2)no1	-8.44
CC(C)NC(=O)CC1CC2(CCN(S(C)(=O)=O)CC2)c2ccccc21 (stereo not drawn)	-2.48
c1ccc2c(c1)CC(n1ccnc1-c1cc3n(n1)CCCNC3)CO2 (stereo not drawn)	-8.26
COCCc1noc(CN2CC(C)(c3ccccc3)CCC2=O)n1 (stereo not drawn)	3.1
COc1ccc(NC2(C(=O)N3CCn4cncc4C3)CCCC2)cc1	7.42
O=c1n(Cc2ccccn2)nc(C2CCNCC2)n1Cc1ccccc1	2.69
Cc1ccc(C(C(=O)N2CCC(Cc3noc(C)n3)CC2)N(C)C)cc1 (stereo not drawn)	-5.37
CC(=O)C1(c2ccccc2)CCN(C(=O)c2ccc3nnnn3c2)CC1	20.1
CC(=O)Nc1ccc(Cl)c(C(=O)N(C)C(C)c2ccon2)c1 (stereo not drawn)	-48.7
OC(c1ccccc1)c1cn(C2CCN(Cc3nccs3)CC2)nn1 (stereo not drawn)	7.44
CC(C)n1cnnc1CN(C)C(=O)c1cccnc1O	2.1
CC(C(=O)O)N1CC2(CCC1=O)CCN(C/C=C/c1ccccc1)CC2 (stereo not drawn)	-1.72
COc1ccccc1-c1ncc(CN2CCC3(CCN(C)C3)CC2)cn1	3.92
Cc1cccc(C)c1OC1CN(C(=O)C2CC(=O)N(C(C)(C)C)C2)C1 (stereo not drawn)	0.213

Structure (SMILES)	cytotoxicity at 10 µM [%]
CCc1nnc(CNC(=O)c2cc3c(nc2OC)CCC3)s1	0.156
Cc1cnccc1CN(C)Cc1c[nH]nc1-c1ccc(F)cc1F	-5.93
CC(=O)N1CCc2c(nc(N(C)C)nc2NCCCn2ccnc2)C1	-7.28
O=C(O)C(c1ccc(O)cc1)N1CCC(N2CCSCC2)CC1 (stereo not drawn)	0.646
CNc1ncc(CN(C)C(=O)c2cccc(Cn3cccn3)c2)cn1	1.32
COCc1noc(-c2ccc(N3CCCC3c3ccc(F)cc3)nc2)n1 (stereo not drawn)	5.79
C/C=C(\C)CN1C[C@H](NC(=O)CN2CCCC2=O)[C@@H](c2ccc(C)o2)C1	10.8
COCc1nc(CNC2CCSCC2)no1	-9.87
CC(C)c1cc(NCC(O)c2ccc(F)cc2)n2nccc2n1 (stereo not drawn)	0.255
CCc1cnc(N2CCC(=O)N(CC3CC3)C(C(C)C)C2)nc1 (stereo not drawn)	-6.28
COc1ccc(NC(=O)Cn2nc(C)c(C)cc2=O)cc1OC	-20.4
CN1CCN(c2cc(CNC(=O)c3cccnc3O)ccn2)CC1	-5.42
Cc1nccc(-c2cccc(NCC(=O)N3CCNC3=O)c2)n1	1.9
CC(=O)NCCNC(=O)CN1CCN(Cc2nccn2C)C(C)C1 (stereo not drawn)	-6.73
O=C(CCCNC(=O)C1CC1)Nc1cnn(-c2ccccc2Cl)c1	-12.3
Cn1ccc(C(=O)NC2CCN(c3ncccn3)CC2)cc1=O	-7.32
O=C(c1ccc(OCC2CC2)nc1)N1CCCC(n2cncn2)C1 (stereo not drawn)	-3.25
CC(=O)c1cccc(OCCCC(=O)NCC2CCCN2C)c1 (stereo not drawn)	0.71
Cc1cn2c(n1)CCC(NC(=O)c1ccc(CS(C)(=O)=O)cc1)C2 (stereo not drawn)	-2.19
Cc1cnc(CN2CCOC(Cn3nc(C)nc3C)C2)cn1 (stereo not drawn)	1.46
COc1cc(C(=O)Nc2c(C)noc2C)ccc1C	-15
Cc1cc(CN2CCN(C(=O)NCc3ccc(C)s3)CC2)no1	-2.84

Structure (SMILES)	cytotoxicity at 10 µM [%]
CC(Cn1cccn1)NC(=O)N1CCN(Cc2cccs2)CC1 (stereo not drawn)	2.31
COc1cc(C(=O)NC(CC(=O)O)c2cccs2)cc(Cl)c1OC (stereo not drawn)	4.31
CCn1ncc2c1CCCC2NCc1cccc2c1OCCO2 (stereo not drawn)	1.71
CC(O)CN1CCN(C(=O)c2ccc(Cn3cccc3)cc2)CC1 (stereo not drawn)	-5.75
CC(NC(=O)CCCOc1ccccc1)c1nnc2n1CCCCC2 (stereo not drawn)	-9.51
c1cc(NCc2ccncc2)nc(C2CCCNC2)c1 (stereo not drawn)	-1.83
O=C(CC1CC1)N[C@@H]1CN(Cc2ccccn2)C[C@@H]2CCCO[C@@H]21	6.09
Cn1cc(CN2CCCC3(CCCCN3S(C)(=O)=O)C2)cn1 (stereo not drawn)	-76.3
CC1=N[C@@]2(CC[C@@H]3CN(CC(C)C)C[C@@H]32)C(=O)N1C	3.5
CN(Cc1ccco1)[C@@H]1CN(C(=O)c2ccnnc2)C[C@@H]2CCCO[C@@H]21	-10.5
O=C1COC2(CCN(Cc3cccnc3)CC2)CN1	2.78
CCS(=O)(=O)N1CCC2(CN(c3cccc(C)n3)C2)C1	3.5
Cc1ccc(CNCC2Cn3nnc(-c4cccc(F)c4)c3CO2)o1 (stereo not drawn)	-0.617
COCCN1CCO[C@@H]2CN(C(=O)Cc3ccccc3)CC[C@@H]2C1	4.98
COc1ccc(CC(=O)N2CC[C@@H]3[C@H](CC2)N(C)CCS3(=O)=O)cc1	-104
Cc1ccc(CN2C[C@@H]3CCCO[C@@H]3[C@H](N(C)Cc3ccco3)C2)o1	6.43
Cc1ccc(N2CC[C@@H]3[C@@H]2CCN3C(=O)c2cscn2)nn1	5.38
Cc1ncnc2c1CCN(CC1CCOC1)CC2 (stereo not drawn)	-67.2
Cc1ncsc1CN1CCn2c(COCC3CC3)cnc2C1C (stereo not drawn)	-1.82
Cc1cnc(CNC(=O)[C@@]23CCO[C@@H]2CCN(C2CCCC2)C3)cn1	-110
